High-throughput results (PubChem)
Sampled rows, rich in hits. Any-hit rate of the full collection: about 2.3%.
DNMT1 block: inhibitors of human DNMT1 | DNMT1 molecular beacon, Hinp1I cleavage, fluorescence | inhibition (reported as % activation of signal), % at 10 µM | 360,000 tested, 0.83% active | AID 588458; in the data active = inhibition above about 50%
MT1-MMP act inh: MT1-MMP (human) activation inhibition. P50281. HT1080 RFP-PRO-GFP cells, GFP/RFP ratio fluorescence, overnight; percent of plate control window, DMSO zero. GFP/RFP ratio change, % at 20 µM. 360,000 tested, 0.061% active. AID 651647;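 active = GFP/RFP ratio change of at least 30% with cell ATP level not reduced by more than half and red fluorescence within 50% of control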
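Assay system: RFP-PRO-GFP reporter HT1080 cells; read-out basis: GFP/RFP fluorescence ratio; benchmarks: DMSO wells and RFP-L50D-GFP cells; doses: 20 µM single dose, 1% DMSO; schedule: overnight cell settling, then overnight compound exposure, 37 °C, 5% CO2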
Rpn11 inh: Rpn11 (human) deubiquitinase inhibition; 360,000 tested, 0.59% active; AID 588493; human 26S proteasome, Ub4-pepOG fluorescence polarization; 20S core pre-blocked with epoxomicin; inhibition, % at 20 µM;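 active = inhibition at 20 µM, scaled to each plate's controls, above about 33%, limit read from the data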
SUMO1 PPI mod: modulators of human SUMO1-mediated protein-protein interactions. inhibition, % at 20 µM. SUMO1 binding to a labelled peptide, TR-FRET, 1 h. 360,000 tested, 0.33% active; in the data active = inhibition above about 37%
CSN deneddyl inh: blocks human CSN-mediated cullin deneddylation; Q92905; Purified CSN, SCF-Nedd8-OG deneddylation, fluorescence polarization; inhibition, % at 12.5 µM; 360,000 tested, 0.38% active; AID 651999;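 active = pattern-corrected inhibition above about 35%, with an unprinted fluorescence ratio check between 0.5 and 1.5, limit read from the data, passing the limit was not always enough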;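 note: 0% = enzyme with substrate and 100% = substrate without enzyme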
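Test system: purified human Csn5 enzyme expressed in HEK293T cells. Amount: 0.24 nM enzyme. Reagent: SCFSkp2-Nedd8OG substrate at 10 nM final. Schedule: 90 min incubation of compound, enzyme and substrate at room temperature. Detection: fluorescence polarization. Read-out: % inhibition of substrate cleavage by Csn5.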
SKN-1 block: blocks SKN-1 activity in C. elegans; 360,000 tested, 0.49% active; AID 624304; C. elegans VP596 Pgst-4::GFP/RFP ratio, acrylamide-induced, 24 h; inhibition, % at 21.8 µM;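 active = interference check ratio from 0.5 to 1.5 plus GFP to RFP signal ratio inhibition reaching or exceeding a fixed threshold, cut at about 30% in these data, passing the limit was not always enough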
Rpn11 confirm: confirmation of human proteasome Rpn11 inhibitors; shares compounds with Rpn11 inh; purified human 26S proteasome, Ub4-pepOG fluorescence polarization; proteasome pretreated with epoxomicin; inhibition, % at 20 µM; 1,900 tested, 29% active; AID 602318
MMP-2 inh: counter-screen for RPN11 inhibitors: inhibition of human MMP-2; shares compounds with Rpn11 inh; inhibition, % at 20 µM; recombinant MMP-2, FRET peptide cleavage fluorescence; AID 602330; 1,900 tested, 4% active;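 note: human MMP-2 activated beforehand with APMA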
Target sequence (P08253 whole entry, looked up): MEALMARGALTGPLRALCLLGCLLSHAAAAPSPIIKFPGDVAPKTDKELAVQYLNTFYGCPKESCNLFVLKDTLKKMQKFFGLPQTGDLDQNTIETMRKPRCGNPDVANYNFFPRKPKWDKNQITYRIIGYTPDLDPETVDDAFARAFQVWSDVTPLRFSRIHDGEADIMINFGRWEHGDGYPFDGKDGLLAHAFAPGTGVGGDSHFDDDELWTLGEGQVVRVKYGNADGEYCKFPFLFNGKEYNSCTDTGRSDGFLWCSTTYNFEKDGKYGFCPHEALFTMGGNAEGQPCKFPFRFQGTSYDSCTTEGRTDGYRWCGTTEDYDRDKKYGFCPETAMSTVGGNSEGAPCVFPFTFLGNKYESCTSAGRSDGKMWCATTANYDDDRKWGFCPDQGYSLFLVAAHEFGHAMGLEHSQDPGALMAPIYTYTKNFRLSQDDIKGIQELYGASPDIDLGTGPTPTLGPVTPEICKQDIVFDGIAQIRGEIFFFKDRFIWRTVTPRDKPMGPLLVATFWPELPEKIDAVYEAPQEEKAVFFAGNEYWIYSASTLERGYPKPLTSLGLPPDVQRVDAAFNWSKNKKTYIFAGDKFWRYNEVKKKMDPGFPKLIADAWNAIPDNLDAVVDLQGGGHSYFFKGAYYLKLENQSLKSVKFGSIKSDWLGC
Thrombin FP: thrombin (bovine) inhibition counter-screen; 1,900 tested, 13% active; shares compounds with Rpn11 inh; AID 602333; inhibition, % at 20 µM; bovine thrombin cleavage of Ub4-pepOG, fluorescence polarization;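 active = mean inhibition at least 40% at 20 µM, or signal 3 deviations below plate average, so some actives read negative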;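 note: plate controls were thrombin with DMSO for no effect and buffer wells lacking thrombin for full effect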
Numbers without * were called inactive; · = no result shown. Cut-off read from the data, not from the text of the source, unless noted: active = inhibition above about 40%; inactive = the rest.

SMILES	DNMT1 block	MT1-MMP act inh	Rpn11 inh	SUMO1 PPI mod	CSN deneddyl inh	SKN-1 block	Rpn11 confirm	MMP-2 inh	Thrombin FP
COc1ccc(C2=Nn3c(nnc3-c3cccnc3)SC2)cc1OC	-3	3	-2	-11	12	-3	·	·	·
O=C1CCCN1CCCNc1nc2c(S(=O)(=O)c3ccccc3)nnn2c2ccc(Cl)cc12	-4	-5	44*	17	6	-1	-6	-8	12
C=CCn1c(COc2cccc(C)c2)nnc1SCC(=O)c1c(N)n(C)c(=O)n(C)c1=O	5	0	-8	5	1	-12	·	·	·
Cc1csc(NC(=O)CSc2nc3sc(C)c(C)c3c(=O)[nH]2)n1	-3	-4	53*	6	20	-6	44*	-5	29
COc1cc(/C=C2\SC(=S)N(N(C)c3ccccc3)C2=O)ccc1O	4	15	57*	-16	19	12	6	-16	9
Cc1ccc(Cl)cc1-c1cc(C(=O)N2CCc3ccccc3C2)[nH]n1	1	3	1	7	-1	12	·	·	·
Cc1ccc(-c2ccc(CN3C(C(C)C)C(=O)N(Cc4cn(CCC5OCCO5)nn4)CCS3(=O)=O)cc2)c(C)c1 (stereo not drawn)	-34	4	11	7	-4	14	·	·	·
CC1(C(=O)Nc2cnc3ccccc3c2)CCN1Cc1ccc(-c2ccccc2)o1 (stereo not drawn)	-2	0	6	-2	-4	-14	·	·	·
CCOC(=O)c1cc2occc2n1Cc1c(F)cccc1Cl	-9	-8	42*	-2	5	6	17	-9	3
COc1ccc(NC(=O)C(c2ccccc2F)n2c(=O)c(-c3cc4ccccc4[nH]3)nc3ccccc32)cc1 (stereo not drawn)	·	-1	·	4	-2	14	·	·	·
O=c1c2ccccc2nc(SCc2cc(F)cc3c2OCOC3)n1Cc1ccco1	2	4	-1	1	5	1	·	·	·
Cc1nc2ccc(N=NC3=C(O)CC(C)(C)CC3=O)cc2s1	0	3	14	-27	-3	1	·	·	·
CC1(Cc2ccc(OC(F)(F)F)cc2)C(=O)Nc2c(Cl)ccc(Cl)c21 (stereo not drawn)	6	-10	-1	1	0	6	·	·	·
COc1ccc(OC(F)(F)F)cc1CC1(C)C(=O)Nc2ccc(S(=O)(=O)NC3CCCCC3)cc21 (stereo not drawn)	-11	-17	5	3	-1	-10	·	·	·
COc1ccc(CN2C(=O)C(CC(=O)NCc3cccc4ccccc34)CC(C(=O)N(C(C)C)C(C)C)=C2C)cc1 (stereo not drawn)	-6	-1	9	-7	-1	14	·	·	·
Oc1ccc(/C=C/c2ccc3ccccc3n2)cc1	-8	-1	3	-18	2	25	·	·	·
COc1ccc(N2CCN(C(c3cc(OC)ccc3OC)c3nnnn3Cc3ccco3)CC2)cc1 (stereo not drawn)	-7	-8	30*	-7	5	20	-13	3	-11
Cc1cc(C)n(C(=O)CNC(=O)/C=C/c2ccccc2)n1	0	0	72*	1	3	10	-17	-18	-20
CCOc1ccc(C(=O)Nc2cccc(-c3nc4cccnc4o3)c2)cc1Cl	-2	·	55*	10	-7	-10	19	-24	3
O=C(Sc1cccc2cccnc12)c1ccccc1Br	-6	-4	85*	-18	8	14	65*	-28	-24
O=C(NCC(c1ccco1)N1CCN(c2ccccc2)CC1)C1CCCCC1 (stereo not drawn)	0	-1	-6	-4	2	11	·	·	·
COC(=O)C1=CC(C(=O)c2cccs2)=NN(c2ccc(OC)cc2)C1C(=O)OC (stereo not drawn)	-6	5	44*	-37	15	31	22	-12	15
CN(N=Nc1ccc([N+](=O)[O-])cc1)c1ccccc1	4	0	-139	-5	-72	-2	·	·	·
COc1ccc(C(=O)Nc2ccc(C(=O)Nc3cccnc3)cc2)cc1	-2	2	106*	-1	2	-9	39	-273	-2
Cc1ccc(-n2c(=O)c3c(c4cc(C)ccc4n3C)n(CC(=O)NCC3CCCO3)c2=O)cc1 (stereo not drawn)	0	-3	-11	-16	0	-3	·	·	·
SMILES	DNMT1 block	MT1-MMP act inh	Rpn11 inh	SUMO1 PPI mod	CSN deneddyl inh	SKN-1 block	Rpn11 confirm	MMP-2 inh	Thrombin FP
CCC(C(=O)NCc1ccccc1)n1c(-c2cccs2)nc2ccccc21 (stereo not drawn)	·	-3	·	-2	2	-16	·	·	·
CCOC(=O)/C=C1/N(C)c2ccccc2C1(C)C	2	3	-4	-1	5	13	·	·	·
Cc1ccc(-n2c(-c3ccco3)nc3nc4ccccc4nc32)cc1	5	-15	46*	-7	15	-2	43*	-9	-15
COc1cc(/C=C(/C#N)c2nc3ccccc3c(=O)[nH]2)ccc1O	-1	-77	140*	-39	80*	3	40	12	5
Cc1ccccc1OCCn1cc(/C=C(\C#N)C(=O)NCc2ccco2)c2ccccc21	17	-4	25	2	0	-1	·	·	·
Cc1nnc(N2CCCC(C(=O)NCc3ccc(OC(C)C)cc3)C2)c2nn(-c3ccccc3)c(C)c12 (stereo not drawn)	-3	-15	53*	0	7	-12	23	-11	10
Cc1cc2nc(C3CCCCC3)c(Cc3ccccc3)n2c(C)c1Br	24	-7	4	1	-5	-6	·	·	·
Cn1c(N)c(C(=O)COC(=O)/C=C/c2ccccc2F)c(=O)n(C)c1=O	-4	5	-2	-11	-2	-2	·	·	·
O=C(O)C(Cc1ccccc1)N1C(=O)/C(=C/c2cccs2)SC1=S (stereo not drawn)	4	4	2	-14	7	9	·	·	·
CCOc1ccc(Cl)cc1-c1cc(C(=O)NCc2cc(C(F)(F)F)cc(C(F)(F)F)c2)[nH]n1	-1	2	5	0	1	-23	·	·	·
